Measurements from ChEMBL document CHEMBL1153743, “Pyrrolidinones from the ascomycete fungus Albonectria rigidiuscula” (J Nat Prod, 2009).
Activity calls are given as the source filed them. The calls are words filed in the database; no cut-off is given here.

Key:
Assay type in all cases: functional, cell-based
HeLa [1] = test: Cytotoxicity against human HeLa cells after 48 hrs by MTT assay
Procedure, shortened: (§1)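 HeLa cells seeded at 10^4 per well and left to attach overnight. Cells were exposed for 4 h at 37 °C and 5% CO2 to serial dilutions or a single 120 µM level, made from 10 mg/mL DMSO stocks, or to 0.2% DMSO medium. They then grew 48 h in fresh DMEM. MTT (0.5 mg/mL) was added for 3 h in the dark, formazan was dissolved in DMSO, and A540 was read. Run in triplicate; IC50 reported.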

MCF7 [2] = test: Cytotoxicity against human MCF7 cells after 48 hrs by MTT assay; settings: MCF7, 48 h
HeLa [3] = test: Cytotoxicity against human HeLa cells at 120 uM after 48 hrs by MTT assay; procedure, shortened: as §1
MCF7 [4] = test: Cytotoxicity against human MCF7 cells at 120 uM after 48 hrs by MTT assay

| Compound | IC50 (HeLa [1]) [µM] | IC50 (MCF7 [2]) [µM] | Activity (HeLa [3]) | Activity (MCF7 [4]) |
| --- | --- | --- | --- | --- |
| CN1C(=O)[C@@](C)(O)[C@@H](O)[C@@H]1Cc1ccc2c(c1)CC(C(C)(C)O)O2 (stereo partly drawn) | > 120 | > 120 | inactive | inactive |
| CN1C(=O)[C@@](C)(O)[C@@H](O)[C@@H]1Cc1ccc(O)cc1 | 95.6 | 95.6 |  |  |
| O=c1[nH]cc(F)c(=O)[nH]1 [FLUOROURACIL] | 10 |  |  |  |
| CN1C(=O)[C@@](C)(O)C(=O)[C@@H]1Cc1ccc2c(c1)CC(C(C)(C)O)O2 (stereo partly drawn) | > 120 | > 120 | inactive | inactive |
| CN1C(=O)[C@@](C)(O)C(=O)[C@@H]1Cc1ccc(O)cc1 | 48.2 | 100 |  |  |
